Experimental data as given in ChEMBL document CHEMBL1124747, “Properties of the nucleic acid photoaffinity labeling agent 3-azidoamsacrine” (J Med Chem, 1990).

Assays:
[1] = Ability to block cleavage of G/GNCC site in Restriction endonuclease Sau961 with the light activated test compound/DNA ratio 1(no. of sites=15); += light activation
How it was run: (§1)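 pBR322 plasmid mixed with drug at 0.015, 0.12 or 0.48 mM (drug:DNA 1:8, 1:1 or 4:1), equilibrated on ice 30 min in the dark in 5 mM potassium phosphate pH 5.5, then irradiated 1 h with a medium-pressure Hg lamp (<340 nm filtered); dark set kept as control. Digested overnight with 10× excess enzyme plus DTT; fragments resolved on 1.2% agarose in TBE.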

[2] = Ability to block cleavage of C/CGG site in HpaII enzyme with the light activated test compound/DNA ratio 4(no. of sites=26); += light activation; how it was run: as §1
[3] = Viability of L5178Y cells was evaluated at dose 0.008 mg/mL in dark-II condition (expt-I); assay type: functional, Mus musculus
How it was run: (§2)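 L5178Y cells were exposed for 20 h at 3 × 10^6 cells/mL. Light arms then received 6.5 min of Hg-lamp irradiation filtered to remove light below 340 nm. Cells were washed twice in Fischer's medium, grown a further 24 h and held at 3 × 10^5 cells/mL. For viability, 200 cells were plated in soft-agar cloning medium in triplicate dishes, and colonies were counted by an automated counter after 10 days.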

[4] = Ability to block cleavage of TTT/AAA site in DraI enzyme with the light activated test compound/DNA ratio 4(no. of sites=3); += light activation; how it was run: as §1
[5] = Induction frequency for L5178Y cells was evaluated at dose 0.005 mg/mL in light condition (expt-II); assay type: functional, Mus musculus
How it was run: (§3)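 L5178Y suspension cells (3 × 10^6/mL, 5% CO2, 37 °C, shaking) exposed 20 h without activating enzyme; light arm irradiated 6.5 min (Hg lamp, <340 nm filtered). Cells washed, grown 24 h more and kept at 3 × 10^5/mL. Viability from 200 cells in soft agar; TFT (0.1 mg/mL) resistant colonies from 10^6 cells in triplicate dishes, counted at 10 days.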

[6] = Induction frequency for L5178Y cells was evaluated at dose 0.008 mg/mL in dark-II condition (expt-I); assay type: functional, Mus musculus; how it was run: as §3
[7] = Relative toxicity against mammalian L5178Y cells at dose 0.008 mg/mL in dark-2 condition (expt-I); assay type: functional, Mus musculus; conditions: in the assay text read “0.008 µg/mL” for “0.008 mg/mL”
How it was run: (§4)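 L5178Y mouse cells in suspension, 3 × 10^6 cells/mL, were exposed for 20 h at 37 °C in a shaker at 150 rpm under 5% CO2, without an activating enzyme. Light arms were irradiated for 6.5 min with a medium-pressure Hg lamp filtered to remove light below 340 nm; dark arms were not. Toxicity was taken as the Coulter-counted density of treated cells versus solvent control.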

[8] = Mutation frequency for L5178Y cells was evaluated at dose 0.005 mg/mL in dark-I condition (expt-I); assay type: functional, Mus musculus; how it was run: as §3
[9] = Induction frequency for L5178Y cells was evaluated at dose 0.005 mg/mL in dark-I condition (expt-I); assay type: functional, Mus musculus; how it was run: as §3
[10] = Ability to block cleavage of G/ANTC site in Hinf1 enzyme with the light activated test compound/DNA ratio 1(no. of sites=10); += light activation; how it was run: as §1
[11] = Mutation frequency for L5178Y cells was evaluated at dose 0.008 mg/mL in dark-II condition (expt-I); assay type: functional, Mus musculus; how it was run: as §3
[12] = Relative toxicity against mammalian L5178Y cells at dose 0.005 mg/mL in dark condition (expt-II); assay type: functional, Mus musculus; how it was run: as §4
[13] = Relative mutation induction for L5178Y cells was evaluated at dose 0.005 mg/mL in light-I condition (expt-I); assay type: functional, Mus musculus; how it was run: as §3
[14] = Relative mutation induction for L5178Y cells was evaluated at dose 0.005 mg/mL in light condition (expt-II); assay type: functional, Mus musculus; how it was run: as §3
[15] = Ability to block cleavage of C/CGG site in HpaII enzyme with the light activated test compound/DNA ratio 1:8(no. of sites=26); += light activation; how it was run: as §1
[16] = Ability to block cleavage of GCC/GGC site in NaeI enzyme with the light activated test compound/DNA ratio 1:8(no. of sites=4); += light activation; how it was run: as §1
[17] = Mutation frequency for L5178Y cells was evaluated at dose 0.005 mg/mL in dark condition (expt-II); assay type: functional, Mus musculus; how it was run: as §3
[18] = Ability to block cleavage of AG/CT site in AluI enzyme with the light activated test compound, DNA ratio 1:8(no. of sites=16); += light activation; how it was run: as §1
[19] = Ability to block cleavage of GG/CC site in HaeIII enzyme with the light activated test compound/DNA ratio 1:8(no. of sites=22); += light activation; how it was run: as §1
[20] = Mutation frequency for L5178Y cells was evaluated at dose 0.005 mg/mL in light condition (expt-II); assay type: functional, Mus musculus; how it was run: as §3
[21] = Relative mutation induction for L5178Y cells was evaluated at dose 0.008 mg/mL in dark-II condition (expt-I); assay type: functional, Mus musculus
[22] = Half-life was evaluated in water in the presence of light; assay type: ADME
[23] = Mean value of mutation induction for L5178Y cells was evaluated at dose 0.005 mg/mL in light-I condition (expt-I); assay type: functional, Mus musculus; how it was run: as §3
[24] = Ability to block cleavage of AG/CT site in AluI enzyme with the light activated test compound, DNA ratio 4(no. of sites=16); += light activation; how it was run: as §1
[25] = Ability to block cleavage of GCC/GGC site in NaeI enzyme with the light activated test compound/DNA ratio 4(no. of sites=4); += light activation; how it was run: as §1
[26] = Mean value of mutation induction for L5178Y cells was evaluated at dose 0.008 mg/mL in light-II condition (expt-I); assay type: functional, Mus musculus; how it was run: as §3
[27] = Relative toxicity against mammalian L5178Y cells at dose 0.005 mg/mL in dark-1 condition (expt-I); assay type: functional, Mus musculus; how it was run: as §4
[28] = Viability of L5178Y cells was evaluated at dose 0.008 mg/mL in light-II condition (expt-I); assay type: functional, Mus musculus; how it was run: as §2
[29] = Ability to block cleavage of GCC/GGC site in NaeI enzyme with the light activated test compound/DNA ratio 1(no. of sites=4); += light activation; how it was run: as §1

Blockage activity [1]: Light activation
Blockage activity [2]: Light activation
Blockage activity [4]: Light activation
Blockage activity [10]: Light activation
Blockage activity [15]: Light activation
Blockage activity [16]: Light activation
Blockage activity [18]: Light activation
Blockage activity [19]: Light activation
half-life [22]: 2.02 min
Blockage activity [24]: Light activation
Blockage activity [25]: Light activation
Blockage activity [29]: Light activation
SMILES: COc1cc(NS(C)(=O)=O)ccc1Nc1c2ccccc2nc2cc(N=[N+]=[N-])ccc12.Cl
Viability [3]: 22.3
Induced frequency [5]: 411
Induced frequency [6]: 457
Relative toxicity [7]: 55
Mutation frequency [8]: 427 10e6 F
Induced frequency [9]: 319
Mutation frequency [11]: 565 10e6 F
Relative toxicity [12]: 65
Relative activity [13]: 30
Relative activity [14]: 28
Mutation frequency [17]: 504 10e6 F
Mutation frequency [20]: 640 10e6 F
Relative activity [21]: 23
Mean value [23]: 123.7
Mean value [26]: 0
Relative toxicity [27]: 69
Viability [28]: 0
